In ChEMBL document CHEMBL3102734, “Inhibition of LOX by flavonoids: a structure-activity relationship study” (Eur J Med Chem, 2014) one finds Km and Vmax data, which are given here for one protein.

Holding throughout (details): Glycine max
Substrate in data set [1]: O=c1cc(-c2ccc(O)cc2)oc2cc(O)cc(O)c12
Put plainly: (§1) Activity at soybean LOX-1 using linoleic acid as substrate at 25 uM preincubated for 5 mins followed by substrate addition by Michaelis-Menten plot analysis. Put shortly:
(§2)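 Soybean LOX-1 (supplied lyophilized) kinetic assay. Enzyme pre-incubated with inhibitor 5 min, then linoleic acid added. Conversion to the cis,trans-hydroperoxide followed at 234 nm at 30 °C with continuous soft shaking. Readings every 30 s for 10 min; rate taken as the 0–3 min slope. Three inhibitor concentrations tested against three substrate concentrations. Inhibition type assigned by nonlinear Michaelis–Menten fitting and Lineweaver–Burk plots. At least four experiments, each in triplicate.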

Substrate in data set [2]: O=c1c(O)c(-c2ccc(O)c(O)c2)oc2cc(O)cc(O)c12
The data set is described as §1. The procedure, abridged:
as §2

Substrate in data set [3]: O=c1cc(-c2ccc(O)c(O)c2)oc2cc(O)ccc12
The description is as §1. The procedure, abridged: as §2

Substrate in data set [4]: O=c1cc(-c2ccc(O)c(O)c2)oc2ccccc12
The data set is described as §1. Put shortly: as §2

Substrate in data set [5]: O=c1cc(-c2ccccc2)oc2cc(O)cc(O)c12
The description is as §1. The procedure, abridged: as §2

Substrate in data set [6]: O=c1cc(-c2ccc(O)c(O)c2)oc2cccc(O)c12
Described as §1. The procedure, abridged:
as §2

Substrate in data set [7]: O=c1cc(-c2ccc(O)cc2)oc2cccc(O)c12
Put plainly: (§3) Activity at soybean LOX-1 using linoleic acid as substrate at 50 uM preincubated for 5 mins followed by substrate addition by Michaelis-Menten plot analysis. The procedure, abridged:
as §2

Substrate in data set [8]: O=c1cc(-c2cccc(O)c2)oc2cc(O)cc(O)c12
The description is as §3. The procedure, abridged:
as §2

Substrate in data set [9]: O=c1cc(-c2ccc(O)c(O)c2)oc2cc(O)cc(O)c12
The data set is described as §3. Put shortly: as §2

Substrate in data set [10]: O=c1cc(-c2ccc(O)c(O)c2)oc2cccc(O)c12
The description is as §3. Put shortly: as §2

Substrate in data set [11]: O=c1cc(-c2ccc(O)cc2)oc2cccc(O)c12
Put plainly: (§4) Activity at soybean LOX-1 using linoleic acid as substrate at 10 uM preincubated for 5 mins followed by substrate addition by Michaelis-Menten plot analysis. The procedure, abridged:
as §2

Substrate in data set [12]: O=c1cc(-c2ccc(O)c(O)c2)oc2cc(O)ccc12
The description is as §4. Put shortly:
as §2

Substrate in data set [13]: O=c1cc(-c2ccc(O)c(O)c2)oc2ccccc12
The data set is described as §4. Put shortly: as §2

Substrate in data set [14]: O=c1cc(-c2ccc(O)c(O)c2)oc2cc(O)cc(O)c12
The data set is described as §4. Put shortly: as §2

Substrate in data set [15]: O=c1cc(-c2ccccc2)oc2cc(O)cc(O)c12
The description is as §4. Put shortly:
as §2

Substrate in data set [16]: O=c1cc(-c2ccc(O)cc2)oc2cc(O)cc(O)c12
Put plainly: (§5) Activity at soybean LOX-1 using linoleic acid as substrate at 100 uM preincubated for 5 mins followed by substrate addition by Michaelis-Menten plot analysis. Put shortly:
as §2

Substrate in data set [17]: O=c1c(O)c(-c2ccc(O)c(O)c2)oc2cc(O)cc(O)c12
The data set is described as §5. Put shortly: as §2

Substrate in data set [18]: O=c1cc(-c2cccc(O)c2)oc2cc(O)cc(O)c12
The data set is described as §5. The procedure, abridged: as §2

B1: Seed linoleate 13S-lipoxygenase-1 (Glycine max), P08170 (protein)
chain: MFSAGHKIKGTVVLMPKNELEVNPDGSAVDNLNAFLGRSVSLQLISATKADAHGKGKVGKDTFLEGINTSLPTLGAGESAFNIHFEWDGSMGIPGAFYIKNYMQVEFFLKSLTLEAISNQGTIRFVCNSWVYNTKLYKSVRIFFANHTYVPSETPAPLVSYREEELKSLRGNGTGERKEYDRIYDYDVYNDLGNPDKSEKLARPVLGGSSTFPYPRRGRTGRGPTVTDPNTEKQGEVFYVPRDENLGHLKSKDALEIGTKSLSQIVQPAFESAFDLKSTPIEFHSFQDVHDLYEGGIKLPRDVISTIIPLPVIKELYRTDGQHILKFPQPHVVQVSQSAWMTDEEFAREMIAGVNPCVIRGLEEFPPKSNLDPAIYGDQSSKITADSLDLDGYTMDEALGSRRLFMLDYHDIFMPYVRQINQLNSAKTYATRTILFLREDGTLKPVAIELSLPHSAGDLSAAVSQVVLPAKEGVESTIWLLAKAYVIVNDSCYHQLMSHWLNTHAAMEPFVIATHRHLSVLHPIYKLLTPHYRNNMNINALARQSLINANGIIETTFLPSKYSVEMSSAVYKNWVFTDQALPADLIKRGVAIKDPSTPHGVRLLIEDYPYAADGLEIWAAIKTWVQEYVPLYYARDDDVKNDSELQHWWKEAVEKGHGDLKDKPWWPKLQTLEDLVEVCLIIIWIASALHAAVNFGQYPYGGLIMNRPTASRRLLPEKGTPEYEEMINNHEKAYLRTITSKLPTLISLSVIEILSTHASDEVYLGQRDNPHWTSDSKALQAFQKFGNKLKEIEEKLVRRNNDPSLQGNRLGPVQLPYTLLYPSSEEGLTFRGIPNSISI
Take B1: the Km in data set [1] is 191 µM; in data set [2] it was 129 µM; in data set [3], 190 µM; in [4], 191 µM; in data set [5] it was 55 µM; in [6], 104 µM. Moreover, the Michaelis constant (Km) in [7] is 61.3 µM; in [8], 145 µM; in data set [9] it was 148 µM; in data set [10] it was 46.4 µM; in data set [11], 105 µM; in [12] it was 97.4 µM. The Km in data set [13] was 137 µM; in data set [14], 190 µM; in data set [15], 71 µM; in data set [16] it was 191 µM; in [17], 100 µM; in [18], 111 µM. Moreover, the Vmax in data set [2] was 0.008 µM; in data set [9], 0.009 µM; in [14], 0.012 µM; in [17], 0.006 µM.

A word on the Km: it is the substrate concentration at which the rate is half of its maximum.
